Assay results as given in ChEMBL document CHEMBL4616704, “Discovery of an Atropisomeric PI3Kβ Selective Inhibitor through Optimization of the Hinge Binding Motif” (ACS Med Chem Lett, 2020).
Where “and” joins values, the source holds several entries; their conditions need not be identical. Equal entries are not always repeated.

Columns and labels:
[1] = biological target: Phosphatidylinositol 4,5-bisphosphate 3-kinase catalytic subunit gamma isoform (Homo sapiens, UniProt P48736); test: Inhibition of human full length p110gamma using PIP2 as substrate after 30 mins in presence of ATP at 2xKm concentration by TR-FRET assay
[2] = biological target: PI3-kinase p110-delta/p85-alpha (Homo sapiens, UniProt O00329); test: Inhibition of human p110delta catalytic subunit/p85alpha using PIP2 as substrate after 30 mins in presence of ATP at 2xKm concentration by TR-FRET assay; assay type: protein-complex assay
How it was run: (§1)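 Class I PI3K isoforms assayed in vitro for kinase inhibition with ATP at 2Km steady-state concentration; IC50 values averaged over at least 2 determinations.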

[3] = biological target: PI3-kinase p110-alpha/p85-alpha (Homo sapiens, UniProt P42336); test: Inhibition of human full length p110alpha/p85alpha using PIP2 as substrate after 30 mins in presence of ATP at 2xKm concentration by TR-FRET assay; assay type: protein-complex assay; how it was run: as §1
[4] = biological target: T1, Phosphatidylinositol 4,5-bisphosphate 3-kinase catalytic subunit beta isoform (Homo sapiens, UniProt P42338); test: Inhibition of PI3Kbeta in PTEN-deficient human LNCAP cells assessed as reduction in AKT phosphorylation at Ser473 residue after 2 hrs by mesoscale assay; assay type: cell-based
How it was run: (§2)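 Cellular readout: pAKT1 Ser473 normalized to total AKT1, expressed as units pAKT1 Ser473 per nanogram total AKT1; cells treated under serum-free conditions.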

[5] = Oral bioavailability in cynomolgus monkey at 5 mg/kg dosed via gavage after 24 hrs by ESI-LC/MS/MS analysis; assay type: ADME, organism-based, Macaca fascicularis; conditions: in vivo
[6] = biological target: T1, Phosphatidylinositol 4,5-bisphosphate 3-kinase catalytic subunit beta isoform; test: Inhibition of PI3Kbeta in PTEN-deficient human ZR-75-1 cells assessed as reduction in AKT phosphorylation at Ser473 residue after 2 hrs by mesoscale assay; assay type: cell-based; how it was run: as §2
[7] = Protein binding in rhesus monkey plasma at 1 mg/kg administered as iv infusion for 30 mins and measured after 24 hrs by ESI-LC/MS/MS analysis; assay type: ADME, organism-based, Macaca mulatta; conditions: read-out: PPB (converted)
[8] = Protein binding in cynomolgus monkey plasma at 1 mg/kg administered as iv infusion for 30 mins and measured after 24 hrs by ESI-LC/MS/MS analysis; assay type: ADME, organism-based, Macaca fascicularis; conditions: read-out: PPB (converted)
[9] = Oral bioavailability in Sprague-Dawley rat at 5 mg/kg dosed via gavage after 24 hrs by ESI-LC/MS/MS analysis; assay type: ADME, organism-based; conditions: in vivo
[10] = Clearance in cynomolgus monkey at 1 mg/kg administered as iv infusion for 30 mins and measured after 24 hrs by ESI-LC/MS/MS analysis; assay type: ADME, organism-based, Macaca fascicularis; conditions: in vivo
[11] = Volume of distribution at steady state in cynomolgus monkey at 1 mg/kg administered as iv infusion for 30 mins and measured after 24 hrs by ESI-LC/MS/MS analysis; assay type: ADME, organism-based, Macaca fascicularis; conditions: in vivo, read-out: Vdss
[12] = Protein binding in Beagle dog plasma at 1 mg/kg administered as iv infusion for 30 mins and measured after 24 hrs by ESI-LC/MS/MS analysis; assay type: ADME, organism-based, Canis lupus familiaris; conditions: read-out: PPB (converted)
[13] = biological target: CYP450 (Homo sapiens, UniProt P04798+P05177+P05181+P08684+P10632+P10635+P11509+P11712+P13584+P20813+P20815+P20853+P24462+P24903+P33260+P33261+P51589+P78329+P98187+Q02928+Q08477+Q16678+Q16696+Q5TCH4+Q6VVX0+Q7Z449+Q8TAV3+Q96SQ9+Q9HB55); test: Inhibition of human CYP450; assay type: ADME, protein assay
How it was run: (§3)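 Binding-assay format used to measure inhibition of major human CYP450 enzymes and hERG.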

[14] = Volume of distribution at steady state in rhesus monkey at 1 mg/kg administered as iv infusion for 30 mins and measured after 24 hrs by ESI-LC/MS/MS analysis; assay type: ADME, organism-based, Macaca mulatta; conditions: in vivo, read-out: Vdss
[15] = biological target: Voltage-gated inwardly rectifying potassium channel KCNH2 (Homo sapiens, UniProt Q12809); test: Inhibition of human ERG; how it was run: as §3
[16] = biological target: T1, Phosphatidylinositol 4,5-bisphosphate 3-kinase catalytic subunit beta isoform; test: Inhibition of PI3Kbeta in PTEN-deficient human LNCaP C4-2 cells assessed as reduction in AKT phosphorylation at Ser473 residue after 2 hrs by mesoscale assay; assay type: cell-based; how it was run: as §2
[17] = Dissociation constant, acidic pKa of compound; assay type: physicochemical
[18] = biological target: T1, Phosphatidylinositol 4,5-bisphosphate 3-kinase catalytic subunit beta isoform; test: Inhibition of PI3Kbeta in PTEN-deficient human PC3 cells assessed as reduction in AKT phosphorylation at Ser473 residue after 2 hrs by mesoscale assay; assay type: cell-based, PC-3; how it was run: as §2
[19] = biological target: Cytochrome P450 3A4 (Homo sapiens, UniProt P08684); test: Inhibition of human CYP3A4; assay type: ADME
[20] = Protein binding in Sprague-Dawley rat plasma at 1 mg/kg administered as iv infusion for 30 mins and measured after 24 hrs by ESI-LC/MS/MS analysis; assay type: ADME, organism-based; conditions: read-out: PPB (converted)
[21] = Apparent permeability across basolateral to apical side in human Caco2 cells at 10 uM after 1 to 2 hrs by LC/MS/MS analysis; assay type: ADME, cell-based; conditions: Caco-2
[22] = biological target: T1, Phosphatidylinositol 4,5-bisphosphate 3-kinase catalytic subunit beta isoform; test: Inhibition of PI3Kbeta in PTEN-deficient human MDA-MB-415 cells assessed as reduction in AKT phosphorylation at Ser473 residue after 2 hrs by mesoscale assay; assay type: cell-based; how it was run: as §2
[23] = Genotoxicity in Salmonella typhimurium by Ames test; assay type: toxicity; conditions: salmonella enterica subsp. enterica serovar typhimurium
[24] = Clearance in human hepatocytes at 1 uM measured up to 250 mins by UHPLC-HRMS analysis; assay type: ADME, cell-based, Hepatocyte; conditions: 250 min, 1 µM
[25] = Apparent permeability across apical to basolateral side in human Caco2 cells at 10 uM after 1 to 2 hrs by LC/MS/MS analysis; assay type: ADME, cell-based; conditions: Caco-2
[26] = biological target: PI3K p110 beta/p85 alpha (Homo sapiens, UniProt P42338); test: Inhibition of recombinant human full-length N-terminal His6-tagged p110beta/human recombinant full-length untagged p85alpha expressed in baculovirus infected Sf21 insect cells using PIP2 as substrate after 30 mins in presence of ATP at 2xKm concentration by TR-FRET assay; how it was run: as §1
PI3K p110 beta/p85 alpha, sequence (P27986 whole entry): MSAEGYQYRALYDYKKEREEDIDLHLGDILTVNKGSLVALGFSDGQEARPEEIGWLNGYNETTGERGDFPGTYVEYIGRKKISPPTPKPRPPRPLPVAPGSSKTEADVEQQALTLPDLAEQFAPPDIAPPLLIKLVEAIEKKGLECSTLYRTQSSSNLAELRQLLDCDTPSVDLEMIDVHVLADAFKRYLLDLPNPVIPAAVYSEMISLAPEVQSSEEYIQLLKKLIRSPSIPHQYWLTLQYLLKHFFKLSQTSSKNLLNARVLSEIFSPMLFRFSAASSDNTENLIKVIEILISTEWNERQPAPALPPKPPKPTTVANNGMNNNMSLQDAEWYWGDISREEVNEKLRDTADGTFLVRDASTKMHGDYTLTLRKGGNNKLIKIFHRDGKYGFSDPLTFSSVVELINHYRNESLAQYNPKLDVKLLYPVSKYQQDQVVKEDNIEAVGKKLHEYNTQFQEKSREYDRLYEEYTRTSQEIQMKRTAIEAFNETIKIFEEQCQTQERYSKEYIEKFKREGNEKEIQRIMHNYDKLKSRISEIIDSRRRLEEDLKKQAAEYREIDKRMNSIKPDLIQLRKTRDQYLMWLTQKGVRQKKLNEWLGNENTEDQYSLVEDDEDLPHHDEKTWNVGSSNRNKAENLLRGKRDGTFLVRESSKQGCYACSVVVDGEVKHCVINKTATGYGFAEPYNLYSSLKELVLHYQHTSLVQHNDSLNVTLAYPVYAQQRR
PI3K p110 beta/p85 alpha, sequence (P42338 whole entry): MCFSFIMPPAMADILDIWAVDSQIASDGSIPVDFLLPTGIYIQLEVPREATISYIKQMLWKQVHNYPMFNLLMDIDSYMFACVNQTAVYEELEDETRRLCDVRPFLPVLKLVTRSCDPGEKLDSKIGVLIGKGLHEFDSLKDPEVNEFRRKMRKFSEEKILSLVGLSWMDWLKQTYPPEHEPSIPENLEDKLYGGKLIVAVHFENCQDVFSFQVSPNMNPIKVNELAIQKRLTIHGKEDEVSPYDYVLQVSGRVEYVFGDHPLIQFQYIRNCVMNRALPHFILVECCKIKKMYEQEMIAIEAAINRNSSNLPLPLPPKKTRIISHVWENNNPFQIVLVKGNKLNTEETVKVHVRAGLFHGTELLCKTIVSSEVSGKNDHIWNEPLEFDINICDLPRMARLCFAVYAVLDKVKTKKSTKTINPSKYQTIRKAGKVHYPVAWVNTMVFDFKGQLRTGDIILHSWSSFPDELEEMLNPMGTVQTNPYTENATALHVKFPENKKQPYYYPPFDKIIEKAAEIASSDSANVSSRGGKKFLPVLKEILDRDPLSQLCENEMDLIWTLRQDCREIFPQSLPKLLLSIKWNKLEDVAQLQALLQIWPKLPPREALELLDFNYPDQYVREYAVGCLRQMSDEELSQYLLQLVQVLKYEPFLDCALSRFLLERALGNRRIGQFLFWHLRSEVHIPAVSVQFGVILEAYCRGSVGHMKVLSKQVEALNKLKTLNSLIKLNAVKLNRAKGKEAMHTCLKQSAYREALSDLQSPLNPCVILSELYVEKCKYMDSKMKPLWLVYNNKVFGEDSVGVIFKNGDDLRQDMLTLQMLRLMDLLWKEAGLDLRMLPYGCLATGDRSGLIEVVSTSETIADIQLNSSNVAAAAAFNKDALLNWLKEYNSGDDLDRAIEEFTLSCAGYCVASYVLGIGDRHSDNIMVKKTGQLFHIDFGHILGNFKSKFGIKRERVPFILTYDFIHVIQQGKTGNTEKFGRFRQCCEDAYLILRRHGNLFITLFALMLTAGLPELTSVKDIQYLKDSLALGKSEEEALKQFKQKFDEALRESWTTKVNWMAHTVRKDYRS

PI3-kinase p110-delta/p85-alpha, sequence (P27986 whole entry, canonical isoform): as the sequence (P27986 whole entry) above
PI3-kinase p110-delta/p85-alpha, sequence (O00329 whole entry, canonical isoform): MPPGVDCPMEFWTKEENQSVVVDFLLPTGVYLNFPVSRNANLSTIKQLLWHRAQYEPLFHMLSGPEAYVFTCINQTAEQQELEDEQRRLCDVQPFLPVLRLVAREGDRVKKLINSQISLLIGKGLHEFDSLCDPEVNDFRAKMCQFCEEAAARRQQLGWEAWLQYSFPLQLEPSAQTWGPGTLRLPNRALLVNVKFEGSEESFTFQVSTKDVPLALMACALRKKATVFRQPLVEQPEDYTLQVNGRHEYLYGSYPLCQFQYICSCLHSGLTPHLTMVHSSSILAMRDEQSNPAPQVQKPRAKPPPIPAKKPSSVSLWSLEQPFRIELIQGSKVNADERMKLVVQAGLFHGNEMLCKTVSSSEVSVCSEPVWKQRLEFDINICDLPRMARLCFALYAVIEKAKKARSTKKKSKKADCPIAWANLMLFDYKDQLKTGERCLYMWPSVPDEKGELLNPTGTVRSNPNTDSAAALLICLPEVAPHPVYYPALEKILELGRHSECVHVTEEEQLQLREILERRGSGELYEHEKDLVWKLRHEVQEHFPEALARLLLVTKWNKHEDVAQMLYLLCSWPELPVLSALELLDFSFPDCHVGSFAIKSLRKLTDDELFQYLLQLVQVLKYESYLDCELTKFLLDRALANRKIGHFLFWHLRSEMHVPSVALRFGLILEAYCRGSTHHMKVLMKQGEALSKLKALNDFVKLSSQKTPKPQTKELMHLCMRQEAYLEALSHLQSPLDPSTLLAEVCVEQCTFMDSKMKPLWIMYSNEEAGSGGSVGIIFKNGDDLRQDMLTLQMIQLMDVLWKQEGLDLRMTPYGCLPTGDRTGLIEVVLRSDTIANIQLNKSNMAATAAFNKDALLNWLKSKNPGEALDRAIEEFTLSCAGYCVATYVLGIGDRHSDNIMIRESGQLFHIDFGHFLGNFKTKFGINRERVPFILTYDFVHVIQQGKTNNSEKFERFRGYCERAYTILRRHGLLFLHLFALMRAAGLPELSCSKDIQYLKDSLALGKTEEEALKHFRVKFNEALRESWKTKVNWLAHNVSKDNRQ
PI3-kinase p110-alpha/p85-alpha, sequence (P27986 whole entry, canonical isoform): as the sequence (P27986 whole entry) above
PI3-kinase p110-alpha/p85-alpha, sequence (P42336 whole entry, canonical isoform): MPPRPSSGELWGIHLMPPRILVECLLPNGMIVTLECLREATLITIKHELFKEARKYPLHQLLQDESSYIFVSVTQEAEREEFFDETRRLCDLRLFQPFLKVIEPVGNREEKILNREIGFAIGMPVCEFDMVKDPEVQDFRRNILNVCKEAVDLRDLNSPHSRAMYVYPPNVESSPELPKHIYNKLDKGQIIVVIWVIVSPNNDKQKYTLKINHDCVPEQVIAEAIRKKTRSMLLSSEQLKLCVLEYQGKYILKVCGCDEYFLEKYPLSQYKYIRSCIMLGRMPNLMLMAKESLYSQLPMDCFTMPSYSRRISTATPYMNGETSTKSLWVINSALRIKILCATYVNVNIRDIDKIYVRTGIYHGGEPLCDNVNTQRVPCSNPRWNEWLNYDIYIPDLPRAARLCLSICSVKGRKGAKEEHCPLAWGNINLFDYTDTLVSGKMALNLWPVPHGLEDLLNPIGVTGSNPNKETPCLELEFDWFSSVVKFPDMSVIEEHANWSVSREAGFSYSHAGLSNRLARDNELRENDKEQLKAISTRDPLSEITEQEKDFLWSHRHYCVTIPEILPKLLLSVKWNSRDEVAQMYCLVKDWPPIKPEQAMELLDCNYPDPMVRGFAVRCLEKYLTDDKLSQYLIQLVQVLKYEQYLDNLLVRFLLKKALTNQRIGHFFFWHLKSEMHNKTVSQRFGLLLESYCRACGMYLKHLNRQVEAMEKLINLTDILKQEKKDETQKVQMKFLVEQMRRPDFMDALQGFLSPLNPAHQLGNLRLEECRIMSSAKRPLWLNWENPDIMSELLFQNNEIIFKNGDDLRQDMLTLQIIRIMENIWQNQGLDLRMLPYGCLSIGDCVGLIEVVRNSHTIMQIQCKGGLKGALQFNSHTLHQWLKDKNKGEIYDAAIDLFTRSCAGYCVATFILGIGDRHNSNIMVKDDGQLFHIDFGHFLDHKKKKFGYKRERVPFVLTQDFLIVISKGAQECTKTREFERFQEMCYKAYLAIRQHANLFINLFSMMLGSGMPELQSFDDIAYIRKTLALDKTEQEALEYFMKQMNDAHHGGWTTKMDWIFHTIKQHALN
Cytochrome P450 3A4, sequence (P08684 whole entry, the tested form may be a part): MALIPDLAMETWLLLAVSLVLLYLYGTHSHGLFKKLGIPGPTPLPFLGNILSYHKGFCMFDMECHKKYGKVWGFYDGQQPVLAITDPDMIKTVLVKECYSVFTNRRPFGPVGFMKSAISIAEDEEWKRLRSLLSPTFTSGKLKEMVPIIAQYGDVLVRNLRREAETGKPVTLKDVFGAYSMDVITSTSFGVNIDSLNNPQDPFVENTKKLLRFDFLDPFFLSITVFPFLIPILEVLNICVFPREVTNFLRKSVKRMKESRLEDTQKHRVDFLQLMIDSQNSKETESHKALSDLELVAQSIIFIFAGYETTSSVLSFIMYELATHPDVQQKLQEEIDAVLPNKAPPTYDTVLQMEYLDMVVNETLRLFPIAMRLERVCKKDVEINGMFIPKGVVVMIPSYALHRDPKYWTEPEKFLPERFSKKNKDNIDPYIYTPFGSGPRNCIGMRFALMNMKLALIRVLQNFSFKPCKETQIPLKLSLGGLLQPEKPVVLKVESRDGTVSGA
T1 sequence (P42338 whole entry, canonical isoform): as the sequence (P42338 whole entry) above

Structure (SMILES) | IC50 [1] [nM] | IC50 [2] | IC50 [3] [nM] | also measured
Cc1cc(C(C)Nc2ccccc2)c2nc(N3CCOCC3)cc(=O)n2c1 (stereo unspecified) | > 10000 | 500 nM | 7600 | –
Cc1nc2c(-c3nnc[nH]3)cc(-c3ccnc(N)c3F)cc2n1-c1ccnc2c(F)ccc(F)c12 | – | – | – | EC50 [4]: 53 nM; bioavailability [5]: 64%; EC50 [6]: 6 nM; fraction unbound at 24 h [7]: 0.07; fraction unbound at 24 h [8]: 0.06; bioavailability [9]: 60%; clearance [10]: 2.17 mL/min/kg; Vd [11]: 0.5 L/kg; fraction unbound at 24 h [12]: 0.08; IC50 [13]: > 25000 nM; Vd [14]: 0.6 L/kg; IC50 [15]: > 25000 nM; EC50 [16]: 15 nM; pKa [17]: 4.8; EC50 [18]: 9 nM; IC50 [19]: > 25000 nM; fraction unbound at 24 h [20]: 0.19; Papp B→A at 10 µM [21]: 31 ×10⁻⁶ cm/s; EC50 [22]: 12 nM; Activity [23]: Non-Toxic
Cc1nc2c(-c3nnc[nH]3)cc(-c3c(F)cnc(N)c3F)cc2n1-c1ccnc2c(F)ccc(F)c12 | > 10000 | 1660 nM | 2520 | –
Clc1cccc2c(-n3cnc4c(-c5ncn[nH]5)cc(-c5ccncc5)cc43)ccnc12 | 5300 | 100 nM | 350 | –
CNc1nccc(-c2cc(-c3nnc[nH]3)c3nc(C)n(-c4ccnc5c(F)ccc(F)c45)c3c2)c1F | > 10000 | > 10000 nM | > 10000 | –
Cc1cc(-c2cc(-c3nnc[nH]3)c3nc(C)n(-c4ccnc5c(F)ccc(F)c45)c3c2)ncn1 | > 10000 | 1140 nM | 1270 | –
Cc1nc2c(-c3nnc[nH]3)cc(-c3ccnc(N)c3Cl)cc2n1-c1ccnc2c(F)ccc(F)c12 | > 10000 | 297 nM | 890 | –
Clc1cccc2c(-n3cnc4c(-c5nnc[nH]5)cc(N5CCOCC5)cc43)ccnc12 | 350 | 12 nM | 60 | –
Cc1cc(-c2cc(-c3nnc[nH]3)c3nc(C)n(-c4ccnc5c(F)ccc(F)c45)c3c2)cc(N)n1 | > 10000 | 2590 nM | 6840 | –
Cc1nc2c(-c3nnc[nH]3)cc(-c3cc(N)ncc3F)cc2n1-c1ccnc2c(F)ccc(F)c12 | > 10000 | 302 nM | 1500 | –
C[C@@H](Nc1cc(F)cc(F)c1)c1cc(C(=O)N(C)C)cc2c(=O)cc(N3CCOCC3)oc12 [AZD-8186] | 6000 | 36 nM | 450 | –

Second part, led by results:

IC50 [1] [nM] | IC50 [2] | IC50 [3] [nM] | Structure (SMILES) | also measured
9420 | 402 nM | 680 | Cc1nc2c(-c3nnc[nH]3)cc(-c3ccnc(C(F)F)c3)cc2n1-c1ccnc2c(F)ccc(F)c12 | –
> 10000 | – | – | Cc1nc2c(-c3nnc[nH]3)cc(-c3ccncc3)cc2n1-c1ccnc2c(F)ccc(F)c12 | pKa [17]: 5.3; IC50 [19]: 1000 nM; CLH [24]: 4 mL/min/kg and 10.2 mL/min/kg
> 10000 | 300 nM and 122 nM and 1110 nM | – | Cc1cc(-c2cc(-c3nnc[nH]3)c3nc(C)n(-c4ccnc5c(F)ccc(F)c45)c3c2)ccn1 | pKa [17]: 5.9; IC50 [19]: 19000 nM
2720 | 35 nM | 55 | Cc1nccc(-c2cc(-c3nnc[nH]3)c3nc(C)n(-c4ccnc5c(F)ccc(F)c45)c3c2)n1 | –
> 10000 | – | – | Cc1nc2c(-c3nnc[nH]3)cc(-c3ccnc(N)c3)cc2n1-c1ccnc2c(F)ccc(F)c12 | Papp A→B at 10 µM [25]: 1.7 ×10⁻⁶ cm/s; pKa [17]: 6.1; IC50 [19]: > 25000 nM; Papp B→A at 10 µM [21]: 18 ×10⁻⁶ cm/s
> 10000 | > 10000 nM | > 10000 | Cc1c(-c2cc(-c3nnc[nH]3)c3nc(C)n(-c4ccnc5c(F)ccc(F)c45)c3c2)ccnc1N | IC50 [26]: 2860 nM
6270 | 52 nM | 75 | Cc1nc2c(-c3nnc[nH]3)cc(-c3ccnc(Cl)c3)cc2n1-c1ccnc2c(F)ccc(F)c12 | –
